What all share (format): functional, organism-based
Assay [1] concerns Plasmodium falciparum. The assay is described as follows: Antimalarial activity against Plasmodium falciparum isolate Kil-164 expressing DHFR Ser108Asn, Asn51Ile, Cys59Arg and Ile164Leu quadruple mutant by [3H]hypoxanthine incorporation assay. The procedure, abridged:
(§1)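 Kenyan isolates (Kilifi, 2006–2008) adapted to long-term in vitro culture; dhfr codons 108, 51, 59, 164 genotyped by PCR-RFLP. Cultured in RPMI 1640 with 10% human serum, 25 mM bicarbonate, 2 mM glutamine, 25 mM HEPES, 5 nM para-aminobenzoic acid, 23 nM folic acid, in washed human erythrocytes. Graded drug concentrations; [3H]hypoxanthine incorporation; IC50 by nonlinear regression of dose-response.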

Assay [2] relates to Plasmodium falciparum. The assay is described as follows: Antimalarial activity against Plasmodium falciparum Kenyan isolates expressing DHFR Ser108Asn, Asn51Ile and Cys59Arg triple mutant by [3H]hypoxanthine incorporation assay. The procedure, abridged:
as §1

Assay [3] deals with Plasmodium falciparum. The assay is described as follows: Antimalarial activity against Plasmodium falciparum Kenyan isolates expressing DHFR Ser108Asn and Cys59Arg or Ser108Asn and Asn51Ile double mutant by [3H]hypoxanthine incorporation assay. The procedure, abridged: as §1
Assay [4] deals with Plasmodium falciparum. The experiment in a line: Antimalarial activity against pyrimethamine-resistant Plasmodium falciparum V1S expressing DHFR quadruple mutant with point mutations at codons 108, 51, 59 and 164 gene by [3H]hypoxanthine incorporation assay.
Assay [5] deals with Plasmodium falciparum. The experiment in a line: Antimalarial activity against Plasmodium falciparum Kenyan isolates by [3H]hypoxanthine incorporation assay.
The subject of assay [6] is Plasmodium falciparum. The assay is described as follows: Antimalarial activity against pyrimethamine-sensitive Plasmodium falciparum 3D7 expressing wild type DHFR by [3H]hypoxanthine incorporation assay.

Structures are written as SMILES.

For `CC1(C)N=C(N)N=C(N)N1OCCCOc1cc(Cl)c(Cl)cc1Cl`, the 50% inhibitory concentration (IC50) (usually the concentration needed to halve the response being measured) came to 0.012 nM in the assay on Plasmodium falciparum [1]; 0.1 nM in the assay on Plasmodium falciparum [2]; 0.069 nM in the assay on Plasmodium falciparum [3]; 0.063 nM with Plasmodium falciparum [4]; 0.072 nM with Plasmodium falciparum [5]; 0.015 nM in the assay with Plasmodium falciparum [6].

`CC1(C)N=C(N)N=C(N)N1c1ccc(Cl)c(Cl)c1` [CHLORCYCLOGUANIL]: the half-maximal inhibitory concentration (IC50) amounted to 87.7 nM with Plasmodium falciparum [1]; 40 nM with Plasmodium falciparum [2]; 38.1 nM in the assay with Plasmodium falciparum [3]; 92.3 nM in the assay with Plasmodium falciparum [4]; 37.8 nM in the assay with Plasmodium falciparum [5]; 0.011 nM with Plasmodium falciparum [6].

Take `CN(Cc1cnc2nc(N)nc(N)c2n1)c1ccc(C(=O)N[C@@H](CCC(=O)O)C(=O)O)cc1` [METHOTREXATE]: the IC50 in the assay with Plasmodium falciparum [1] worked out at 56.6 nM; with Plasmodium falciparum [2] it was 83.6 nM; in the assay with Plasmodium falciparum [3], 84.9 nM; with Plasmodium falciparum [4] it was 40 nM; with Plasmodium falciparum [5] it was 83.6 nM; in the assay with Plasmodium falciparum [6] it was 49.9 nM.

Take `CCc1nc(N)nc(N)c1-c1ccc(Cl)cc1` [PYRIMETHAMINE]: the IC50 in the assay on Plasmodium falciparum [4] came out at 6930 nM; with Plasmodium falciparum [5] it was 733 nM; in the assay on Plasmodium falciparum [6] it was 3.9 nM.

As to `COc1cc(Cc2cnc(N)nc2N)cc(OC)c1OC` [TRIMETHOPRIM], the half-inhibitory concentration (IC50) in the assay with Plasmodium falciparum [1] amounted to 155000 nM; in the assay with Plasmodium falciparum [2], 33700 nM; in the assay on Plasmodium falciparum [3] it was 9310 nM; in the assay with Plasmodium falciparum [4] it was 102000 nM; with Plasmodium falciparum [5], 29700 nM; in the assay on Plasmodium falciparum [6], 407 nM.

`COc1cc(NCc2ccc3nc(N)nc(N)c3c2C)cc(OC)c1OC` [TRIMETREXATE]: the IC50 was determined as 44.7 nM in the assay on Plasmodium falciparum [1]; 20.9 nM in the assay with Plasmodium falciparum [2]; 40.9 nM in the assay on Plasmodium falciparum [3]; 24.8 nM in the assay with Plasmodium falciparum [4]; 30 nM with Plasmodium falciparum [5]; 1.9 nM in the assay with Plasmodium falciparum [6].

The record behind these values is ChEMBL document CHEMBL1649566, “In vitro activity of antifolate and polymorphism in dihydrofolate reductase of Plasmodium falciparum isolates from the Kenyan coast: emergence of parasites with Ile-164-Leu mutation” (Antimicrob Agents Chemother, 2009).
